One assay deals with Micrococcus luteus. Kind of assay: In vitro minimum inhibitory concentration was measured against Micrococcus luteus ATCC 9341 strain. Format: functional. The procedure, abridged:
(§1)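 Streptococci were tested on brain heart infusion agar plus 20 units/mL catalase, Proteus on Mueller-Hinton with 3% agar, and others on Mueller-Hinton agar. Inocula were 100-fold-diluted overnight cultures, about 3 × 10^4 CFU/spot, read after overnight incubation at 36 °C.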

In the next assay the test system is Proteus mirabilis. Kind of assay: In vitro minimum inhibitory concentration was measured against Proteus mirabilis 90 strain. The class given is functional. The procedure, abridged: as §1
A further assay deals with Citrobacter freundii. Kind of assay: In vitro minimum inhibitory concentration was measured against Citrobacter freundii BS-16 (beta lactamase producer) strain. The class given is functional. The procedure, abridged:
(§2)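 MICs were determined by agar dilution with 2-fold dilutions giving final 128–0.0156 µg/mL, extended to 0.000977 µg/mL where needed. Streptococci were tested on brain heart infusion agar plus 20 units/mL catalase, Proteus on Mueller-Hinton with 3% agar, and others on Mueller-Hinton agar. Inocula were 100-fold-diluted overnight cultures, about 3 × 10^4 CFU/spot, read after overnight incubation at 36 °C.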

For assay [1], the system named is Pseudomonas aeruginosa. Kind of assay: In vitro minimum inhibitory concentration was measured against Pseudomonas aeruginosa 18S/H strain. Format: functional. The procedure, abridged:
as §1

Assay [2] relates to Staphylococcus aureus. Briefly: In vitro minimum inhibitory concentration was measured against Staphylococcus aureus smith strain. The class given is functional.
The next assay relates to Serratia marcescens. Kind of assay: In vitro minimum inhibitory concentration was measured against Serratia marcescens 1071(beta lactamase producer) strain. The class given is functional. The procedure, abridged: as §1
Assay [3] deals with Enterobacter cloacae. Briefly: In vitro minimum inhibitory concentration was measured against Enterobacter cloacae 5699 strain. The class given is functional.
The test system of the next assay is Proteus vulgaris. Kind of assay: In vitro minimum inhibitory concentration was measured against Proteus vulgaris 1028BC (beta lactamase producer) strain. Format: functional. The procedure, abridged: as §1
The test system of the next assay is Enterococcus faecalis. Briefly: In vitro minimum inhibitory concentration was measured against Enterococcus faecalis ATCC 29212 strain. Format: functional. The procedure, abridged:
as §1

Assay [4] concerns Pseudomonas aeruginosa. Kind of assay: In vitro minimum inhibitory concentration was measured against Pseudomonas aeruginosa 8780 strain. The class given is functional. The procedure, abridged:
as §1

Assay [5] relates to Escherichia coli. Briefly: In vitro minimum inhibitory concentration was measured against Escherichia coli 257 strain. The class given is functional. The procedure, abridged:
as §1

For assay [6], the system named is Escherichia coli. Briefly: In vitro minimum inhibitory concentration was measured against Escherichia coli TEM-1 (Beta lactamase producer) strain. Format: functional. The procedure, abridged: as §1
The subject of the next assay is Streptococcus pyogenes. Briefly: In vitro minimum inhibitory concentration was measured against Streptococcus pyogenes 4 strain. The class given is functional. The procedure, abridged: as §1
The next assay has as its system Klebsiella pneumoniae. Kind of assay: In vitro minimum inhibitory concentration was measured against Klebsiella pneumoniae A strain. The class given is functional. The procedure, abridged:
as §1

Assay [7] concerns Enterobacter cloacae. Kind of assay: In vitro minimum inhibitory concentration was measured against Enterobacter cloacae p99 (beta lactamase producer) strain. The class given is functional.
Assay [8] concerns Staphylococcus aureus. Briefly: In vitro minimum inhibitory concentration was measured against Staphylococcus aureus 753 (Methicillin resistant) strain. The class given is functional.
The test system of the next assay is Streptococcus pneumoniae. Kind of assay: In vitro minimum inhibitory concentration was measured against Streptococcus pneumoniae 6301 strain. The class given is functional. The procedure, abridged: as §1
Assay [9] has as its system Escherichia coli. Kind of assay: In vitro minimum inhibitory concentration was measured against Escherichia coli ATCC 25922 strain. The class given is functional. The procedure, abridged: as §1
Assay [10] deals with Staphylococcus aureus. Kind of assay: In vitro minimum inhibitory concentration was measured against Staphylococcus aureus 67-0 (Methicillin resistant) strain. The class given is functional.
The target in assay [11] is T1, Penicillin-binding protein 1B (Escherichia coli K-12) (UniProt P02919).
T1 sequence (whole entry): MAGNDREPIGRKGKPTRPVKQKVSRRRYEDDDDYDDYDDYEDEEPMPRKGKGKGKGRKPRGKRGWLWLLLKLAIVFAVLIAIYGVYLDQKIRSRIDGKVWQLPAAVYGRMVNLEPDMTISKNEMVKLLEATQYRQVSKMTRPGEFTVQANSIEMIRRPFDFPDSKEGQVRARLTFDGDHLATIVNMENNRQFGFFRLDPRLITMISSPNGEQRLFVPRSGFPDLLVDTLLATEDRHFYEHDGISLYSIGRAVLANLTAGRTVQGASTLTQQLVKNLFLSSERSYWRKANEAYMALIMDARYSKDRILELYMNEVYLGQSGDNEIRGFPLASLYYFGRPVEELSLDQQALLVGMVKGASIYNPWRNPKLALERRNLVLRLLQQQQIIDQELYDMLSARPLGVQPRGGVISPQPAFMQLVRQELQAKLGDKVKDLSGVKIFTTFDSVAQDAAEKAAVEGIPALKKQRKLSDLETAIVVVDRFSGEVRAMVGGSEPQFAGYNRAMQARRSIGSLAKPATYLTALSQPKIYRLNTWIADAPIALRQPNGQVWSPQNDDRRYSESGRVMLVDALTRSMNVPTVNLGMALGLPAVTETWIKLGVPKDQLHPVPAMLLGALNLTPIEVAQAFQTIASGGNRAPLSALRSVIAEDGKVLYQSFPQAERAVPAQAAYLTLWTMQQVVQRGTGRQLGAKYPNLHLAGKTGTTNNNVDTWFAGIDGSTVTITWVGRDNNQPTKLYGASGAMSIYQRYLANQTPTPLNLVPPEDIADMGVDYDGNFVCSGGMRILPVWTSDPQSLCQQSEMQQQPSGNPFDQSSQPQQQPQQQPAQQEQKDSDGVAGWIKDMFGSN
Kind of assay: Affinity for penicillin binding protein 1b of Escherichia coli UB1005 (DC0) was evaluated. Also noted: unit not given here. The procedure, abridged:
(§3)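 Solubilised membranes from sonicated E. coli UB1005 served as the binding-protein source. Binding was read as inhibition of [14C]penicillin G binding.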

Assay [12] has as its target T2, Peptidoglycan D,D-transpeptidase MrdA (Escherichia coli K-12) (UniProt P0AD65).
T2 sequence (whole entry): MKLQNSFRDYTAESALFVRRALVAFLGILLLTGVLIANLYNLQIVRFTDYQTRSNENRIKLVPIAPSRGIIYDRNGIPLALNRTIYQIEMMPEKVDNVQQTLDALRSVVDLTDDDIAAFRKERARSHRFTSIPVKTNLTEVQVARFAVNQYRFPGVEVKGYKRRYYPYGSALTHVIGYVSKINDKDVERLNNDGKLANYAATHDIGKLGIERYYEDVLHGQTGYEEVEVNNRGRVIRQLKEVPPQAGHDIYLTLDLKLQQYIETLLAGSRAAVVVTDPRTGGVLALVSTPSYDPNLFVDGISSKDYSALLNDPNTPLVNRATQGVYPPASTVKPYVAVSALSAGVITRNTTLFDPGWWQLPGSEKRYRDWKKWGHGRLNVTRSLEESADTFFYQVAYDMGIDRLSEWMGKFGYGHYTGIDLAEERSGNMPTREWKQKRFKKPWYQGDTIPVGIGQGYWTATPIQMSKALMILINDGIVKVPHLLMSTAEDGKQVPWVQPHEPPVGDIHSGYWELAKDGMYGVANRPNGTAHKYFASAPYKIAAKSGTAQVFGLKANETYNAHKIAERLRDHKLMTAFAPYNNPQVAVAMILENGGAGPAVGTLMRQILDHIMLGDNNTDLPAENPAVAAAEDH
Kind of assay: Affinity for penicillin binding protein 2 of Escherichia coli UB1005 (DC0) was evaluated. Also noted: unit not given here. The procedure, abridged: as §3

Assay [13] relates to Escherichia coli. Briefly: Minimum inhibitory concentration against E. coli UB1005 (DC0).
The test system of assay [14] is Escherichia coli. Briefly: Minimum inhibitory concentration for DC2, a permeability mutant. The procedure, abridged: as §2
For assay [15], the target named is T3, Penicillin-binding protein 1A (Escherichia coli K-12) (UniProt P02918).
T3 sequence (whole entry): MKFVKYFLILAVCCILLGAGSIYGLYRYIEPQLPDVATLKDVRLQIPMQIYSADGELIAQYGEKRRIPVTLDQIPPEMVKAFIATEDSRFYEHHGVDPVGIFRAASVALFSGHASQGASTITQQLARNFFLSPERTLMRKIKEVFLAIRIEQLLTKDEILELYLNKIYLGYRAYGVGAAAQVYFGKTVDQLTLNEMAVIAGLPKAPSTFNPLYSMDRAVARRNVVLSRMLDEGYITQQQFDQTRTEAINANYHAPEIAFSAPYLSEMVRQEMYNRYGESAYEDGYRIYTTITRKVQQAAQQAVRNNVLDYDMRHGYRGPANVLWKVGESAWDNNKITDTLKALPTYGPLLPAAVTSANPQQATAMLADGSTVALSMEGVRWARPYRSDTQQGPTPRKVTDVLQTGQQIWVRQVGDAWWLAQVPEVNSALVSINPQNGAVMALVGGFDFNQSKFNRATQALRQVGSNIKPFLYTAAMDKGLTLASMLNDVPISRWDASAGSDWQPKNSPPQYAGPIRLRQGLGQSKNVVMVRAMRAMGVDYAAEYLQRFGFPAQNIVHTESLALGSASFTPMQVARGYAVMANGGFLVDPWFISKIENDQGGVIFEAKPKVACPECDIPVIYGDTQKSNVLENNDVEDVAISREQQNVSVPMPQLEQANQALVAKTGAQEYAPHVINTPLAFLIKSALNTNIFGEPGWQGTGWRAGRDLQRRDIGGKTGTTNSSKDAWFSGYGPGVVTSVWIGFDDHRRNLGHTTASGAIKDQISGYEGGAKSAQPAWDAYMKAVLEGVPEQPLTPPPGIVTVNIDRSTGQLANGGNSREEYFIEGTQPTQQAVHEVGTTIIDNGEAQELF
Kind of assay: Affinity for penicillin binding protein 1a of Escherichia coli UB1005 (DC0) was evaluated. Also noted: unit not given here. The procedure, abridged: as §3

Assay [16] relates to Penicillin-binding protein 3 (Escherichia coli). Briefly: Affinity for penicillin binding protein 3 of Escherichia coli UB1005 (DC0) was evaluated. Also noted: unit not given here.

≈ marks a conversion by molar mass, not a printed value.

Consider `CC(=O)OCC1=C(C(=O)O)N2C(=O)[C@@H](NC(=O)C(O)c3ccccc3)[C@H]2SC1` (some centres undefined), for which the MIC was 0.125 µg/mL (≈ 0.308 µM) against Micrococcus luteus; 2 µg/mL (≈ 4.92 µM) against Proteus mirabilis; over 128 µg/mL in the assay with Citrobacter freundii; over 128 µg/mL against Pseudomonas aeruginosa [1]; 0.5 µg/mL (≈ 1.23 µM) against Staphylococcus aureus [2]; over 128 µg/mL against Serratia marcescens. In addition, the MIC in the assay with Enterobacter cloacae [3] was 16 µg/mL (≈ 39.4 µM); in the assay with Proteus vulgaris it was over 128 µg/mL; in the assay on Enterococcus faecalis, 16 µg/mL (≈ 39.4 µM); in the assay with Pseudomonas aeruginosa [4], over 128 µg/mL; against Escherichia coli [5], 2 µg/mL (≈ 4.92 µM); against Escherichia coli [6], 8 µg/mL (≈ 19.7 µM). In addition, the MIC against Streptococcus pyogenes was 0.063 µg/mL (≈ 0.155 µM); against Klebsiella pneumoniae, 2 µg/mL (≈ 4.92 µM); in the assay with Enterobacter cloacae [7], over 128 µg/mL; against Staphylococcus aureus [8] it was 128 µg/mL (≈ 315 µM); in the assay on Streptococcus pneumoniae, 0.125 µg/mL (≈ 0.308 µM); in the assay with Escherichia coli [9], 2 µg/mL (≈ 4.92 µM). The compound also returned an MIC in the assay on Staphylococcus aureus [10] of 64 µg/mL (≈ 157 µM).
Take `CC(C)(O/N=C(\C(=O)N[C@@H]1C(=O)N2C(C(=O)O)=C(CN3CCN(c4cc5c(cc4F)c(=O)c(C(=O)O)cn5C4CC4)CC3)CS[C@H]12)c1csc(N)n1)C(=O)O`: the Binding affinity in assay [11] is 100; in assay [12], 100; in assay [15] it was 100; in assay [16] it was 2. The MIC is 2 µg/mL (≈ 2.5 µM) with Micrococcus luteus; 2 µg/mL (≈ 2.5 µM) with Proteus mirabilis; 4 µg/mL (≈ 5.01 µM) in the assay on Escherichia coli [13]; 0.125 µg/mL (≈ 0.156 µM) against Citrobacter freundii; 2 µg/mL (≈ 2.5 µM) against Pseudomonas aeruginosa [1]; 8 µg/mL (≈ 10 µM) against Staphylococcus aureus [2]. The MIC is 0.25 µg/mL (≈ 0.313 µM) in the assay on Escherichia coli [14]; 1 µg/mL (≈ 1.25 µM) in the assay with Serratia marcescens; 1 µg/mL (≈ 1.25 µM) against Enterobacter cloacae [3]; 1 µg/mL (≈ 1.25 µM) in the assay on Proteus vulgaris; 8 µg/mL (≈ 10 µM) against Enterococcus faecalis; 8 µg/mL (≈ 10 µM) in the assay on Pseudomonas aeruginosa [4]. Further, the MIC was determined as 0.25 µg/mL (≈ 0.313 µM) against Escherichia coli [5]; 0.5 µg/mL (≈ 0.626 µM) with Escherichia coli [6]; 0.25 µg/mL (≈ 0.313 µM) with Streptococcus pyogenes; 0.5 µg/mL (≈ 0.626 µM) against Klebsiella pneumoniae; 0.5 µg/mL (≈ 0.626 µM) in the assay on Enterobacter cloacae [7]; 8 µg/mL (≈ 10 µM) against Staphylococcus aureus [8]. The MIC came to 0.25 µg/mL (≈ 0.313 µM) with Streptococcus pneumoniae, 0.25 µg/mL (≈ 0.313 µM) with Escherichia coli [9] and 16 µg/mL (≈ 20 µM) against Staphylococcus aureus [10].

Values taken from ChEMBL document CHEMBL1127320, “Dual-action cephalosporins incorporating a 3'-tertiary-amine-linked quinolone” (J Med Chem, 1994).
